Assay outcomes (PubChem)
Cneo AK release: causes C. neoformans cell lysis; adenylate kinase release luminescence, 4 h; normalised: neutral wells 0, clomiphene wells 100; lysis activity, % at 15 µM; actives 0.2% (n = 360,000);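 active = mean lysis activity across replicates of at least 80%, whatever share of replicates individually reach that level; inactive = mean lysis activity below 80%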
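Assay system: C. neoformans cells. Amount: yeast cell density of 5 × 10^6 cells/mL. Technique: AK luminescence. Buffer or medium: YPD. Times: static 4 h at 37 °C with compound, 1 h detection. Dosing: single-point compound dose. Read-out: lysis from increased AK signal.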
PglD inh: inhibitors of Campylobacter jejuni PglD acetyltransferase. inhibition, % at 12.5 µM. actives 0.098% (n = 360,000). purified PglD enzyme, DTNB colorimetric CoA detection; in the data active = inhibition above about 16%, passing the limit was not always enough
ERp5 block: blocks human ERp5 reductase activity on insulin; Q15084; ERp5 insulin aggregation, absorbance 650 nm, 90 min; inhibition, % at 9.99 µM; actives 0.05% (n = 350,000);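 active = mean replicate inhibition above about 25%, with every replicate also reaching it, limit read from the data, passing the limit was not always enough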
Target sequence (Q15084 whole entry, looked up): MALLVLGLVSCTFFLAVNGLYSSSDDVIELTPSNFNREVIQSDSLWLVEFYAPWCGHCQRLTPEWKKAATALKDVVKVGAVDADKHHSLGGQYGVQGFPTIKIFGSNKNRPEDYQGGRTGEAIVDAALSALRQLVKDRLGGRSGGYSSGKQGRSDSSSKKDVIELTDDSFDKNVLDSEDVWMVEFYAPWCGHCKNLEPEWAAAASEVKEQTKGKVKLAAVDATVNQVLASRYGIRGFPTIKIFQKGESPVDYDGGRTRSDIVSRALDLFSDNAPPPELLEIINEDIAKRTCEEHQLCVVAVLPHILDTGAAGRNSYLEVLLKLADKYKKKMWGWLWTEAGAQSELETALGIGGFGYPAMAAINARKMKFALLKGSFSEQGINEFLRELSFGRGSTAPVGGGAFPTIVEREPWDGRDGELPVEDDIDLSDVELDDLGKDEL
miR122 inh: miR-122 inhibition in Huh7 cells. Huh7 miR-122 Renilla luciferase sensor, 48 h; neutral wells = 0, positive control = 100. activation (reporter increase), % at 12.5 µM. actives 0.3% (n = 340,000). AID 602342;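 active = mean replicate activation score at least 90 and every replicate individually at or above 90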;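 also: higher luciferase means less miR-122 activity so hits act as miR-122 inhibitors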
PvdQ acylase: P. aeruginosa PvdQ acylase inhibition | purified PvdQ acylase, fluorescence plate reader | inhibition, % at 10 µM | actives 0.063% (n = 340,000); in the data active = inhibition above about 30%, passing the limit was not always enough;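 also: 0% = vehicle neutral wells and 100% = reference inhibitor wells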
PDI inh: PDI (human) enzyme inhibition. inhibition, % at 10 µM. P07237. actives 0.052% (n = 350,000). PDI insulin aggregation turbidity, A650, 90 min;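 active = mean inhibition across replicates of 30% or more, whatever share of single replicates reach that level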
* marks the source's active call; other numbers are inactive results; ? = inconclusive; · = not tested or not shown; [ ] = another dose, or the depositor's remark. An excerpt weighted towards active compounds, which were near 0.58% of everything screened.

SMILES | Cneo AK release | PglD inh | ERp5 block | miR122 inh | PvdQ acylase | PDI inh
O=C(N[C@@H]1CC[C@@H](CCn2cc(-c3ccccc3)nn2)O[C@H]1CO)c1cnccn1 | 96* | -3 | 1 | · | · | ·
COc1cc(NS(=O)(=O)c2ccc(C)c(C)c2)c(OC)cc1Cl | 0 | 0 | · | 226* | -13 | 3
Cc1ccc(-c2ccc3c(c2)O[C@@H](CN(C)Cc2ccc(F)cc2)[C@@H](C)CN([C@H](C)CO)S3(=O)=O)cc1 | 83* | -2 | -5 | 13[16.7 µM] | · | ·
CN1C(=O)c2cc(NC(=O)NC3CCCC3)ccc2OC[C@H]2O[C@@H](CC(=O)O)CC[C@H]21 | 37 | -2 | 0 | 138*[16.7 µM] | · | ·
C[C@@H]1CN([C@H](C)CO)C(=O)c2cc(NS(=O)(=O)c3ccc(Cl)cc3)ccc2O[C@@H]1CN(C)C | 1 | -6 | -4 | 1[16.7 µM] | · | ·
C[C@H](CO)N1C[C@H](C)[C@@H](CN(C)Cc2ccc(C(F)(F)F)cc2)Oc2ccc(N(C)C)cc2C1=O | · | · | · | 98*[16.7 µM] | · | ·
COc1ccc(NC(=O)Nc2ccc3c(c2)C(=O)N([C@H](C)CO)C[C@@H](C)[C@@H](CN(C)C(=O)CCC(F)(F)F)OCCCC[C@H](C)O3)cc1 | 95* | 0 | 0 | 36[16.7 µM] | · | ·
COc1ccccc1CNS(=O)(=O)c1ccc(-c2cc(C)no2)cc1 | -3 | 2 | -5 | ? | -8 | -5
C[C@H]1CN([C@@H](C)CO)C(=O)c2cc(C3=CCCCC3)cnc2O[C@@H]1CN(C)Cc1ccccc1F | -4 | -1 | -1 | 7[16.7 µM] | · | ·
COc1ccc(-n2cc(CNCCc3ncc(C)[nH]3)c(-c3ccccc3Cl)n2)cc1 | -3 | -2 | 4 | -7 | -16 | 4
S=C(Nc1ccc(Cl)c(Cl)c1)NC1CCCCC1 | · | · | 5 | 159* | -14 | -4
C[C@@H]1CCCCO[C@@H](CN(C)Cc2ccc(C(F)(F)F)cc2)[C@@H](C)CN([C@@H](C)CO)C(=O)c2cc(NC(=O)Nc3ccc(F)cc3)ccc2O1 | -3 | 2 | 5 | -1[16.7 µM] | · | ·
COc1ccc(S(=O)(=O)N(C)C[C@@H]2Oc3cc(C#CC4CC4)ccc3S(=O)(=O)N([C@@H](C)CO)C[C@H]2C)cc1 | -1 | 0 | 0 | 12[16.7 µM] | · | ·
Cc1noc(C)c1S(=O)(=O)N(C)C[C@H]1OCCCC[C@@H](C)Oc2ccc(NC(=O)CCCCCC(=O)Nc3ccccc3N)cc2C(=O)N([C@@H](C)CO)C[C@@H]1C | 97* | 3 | 0 | 48[16.7 µM] | · | ·
CO[C@H]1CC[C@@H]2CCOc3c(C#N)cccc3C(=O)N(C)C[C@H](OC)[C@@H](C)C(=O)N(C)C[C@@H]1O2 | 86* | 0 | 0 | · | · | ·
Cc1cc(C)c(S(=O)(=O)NCc2ccncc2)c(C)c1 | 3 | 7 | · | 118* | -13 | -5
C[C@H](CO)N1C[C@H](C)[C@H](CN(C)C(=O)Nc2cccc3ccccc23)Oc2ccc(NC(=O)Nc3ccccc3)cc2C1=O | 101* | -2 | 3 | 9[16.7 µM] | · | ·
CCCNC(=O)N1[C@@H](CO)[C@@H](c2ccccc2)[C@@H]1CNC(C)=O | 1 | 2 | 13 | -18[16.7 µM] | · | ·
COc1ccc(OC)c(S(=O)(=O)N2CCC3(CC2)OCCN3S(=O)(=O)c2cccs2)c1 | 2 | -2 | 4 | 107* | 1 | -4
CCC(=O)N1[C@H](CN(C)C(C)=O)[C@H](c2ccc(C3=CCCCC3)cc2)[C@@H]1CO | · | · | 7 | · | · | ·
O=C(NC1CCCC1)c1cc(Cl)ccc1[N+](=O)[O-] | · | · | -1 | -24 | 94* | -1
COc1ccc(NS(=O)(=O)c2cc(NC(=O)CCc3ccc(OC)c(OC)c3)ccc2N2CCOCC2)cc1 | 0 | -3 | 4 | 118* | -8 | 15
COc1ccc(S(=O)(=O)N(CCc2ccccc2)CC(=O)N2CCOCC2)cc1 | 5 | -2 | · | 125* | 1 | 0
C[C@@H]1CN([C@H](C)CO)C(=O)c2cc(NC(=O)c3ccncc3)ccc2O[C@@H]1CN(C)S(=O)(=O)c1ccc(Cl)cc1 | -2 | 3 | 2 | 179*[16.7 µM] | · | ·
CCOc1cc(S(=O)(=O)NC2CC(C)(C)NC(C)(C)C2)ccc1Cl | -3 | -4 | 6 | 11 | 6 | 4
SMILES | Cneo AK release | PglD inh | ERp5 block | miR122 inh | PvdQ acylase | PDI inh
Cc1c(C(=O)OCc2ccccc2)[nH]c2c1C(=O)CC(c1ccco1)C2 (configuration not stated) | -1 | 3 | · | 139* | 0 | ·
CCN(CC)S(=O)(=O)c1cccc(C(=O)N/N=C(\C)c2cccs2)c1 | -3 | -3 | 4 | 0 | -3 | 12
COc1ccccc1C(=O)Nc1ccc2c(c1)C(=O)N(C)[C@H]1CC[C@H](CC(=O)NCc3ccc(Cl)c(Cl)c3)O[C@H]1CO2 | 2 | 0 | -1 | 308*[16.7 µM] | · | ·
C[C@@H]1O[C@@H](Oc2c(-c3ccc(O)c(O)c3)oc3cc(O)cc(O)c3c2=O)[C@H](O)[C@H](O)[C@H]1O | 1 | 0 | 2 | 29 | -14 | 73*
CC(C)NC(=O)N(C)C[C@@H]1OCCCC[C@@H](C)Oc2ccc(NC(=O)c3ccccc3)cc2C(=O)N([C@H](C)CO)C[C@@H]1C | 111* | 2 | 0 | -5[16.7 µM] | · | ·
COCC(=O)N1[C@H](C(=O)Nc2ccccc2)[C@@H](CO)[C@@H]2Cn3c(ccc(-c4ccncc4)c3=O)[C@@H]21 | 1 | 1 | -4 | 6[16.7 µM] | · | ·
CCOC(=O)c1oc2cccc(O)c2c1CN(Cc1ccccc1)C(C)=O | 1 | 4 | · | 4 | -16 | 52*
CC=Cc1ccc2n(c1=O)C[C@H]1[C@H](CO)[C@@H](C(=O)N3CCOCC3)N(Cc3ccccc3)[C@@H]21 (mixture of isomers) | -3 | 2 | -2 | -4[16.7 µM] | · | ·
O=C(C[C@@H]1C=C[C@H](NS(=O)(=O)c2ccccc2)[C@@H](CO)O1)N1CCN(c2ccccc2)CC1 | · | · | -1 | · | · | ·
CC(C)(C)c1cccc(Cn2nnc3ccccc32)c1O | -2 | -2 | 2 | · | -5 | -2
C/C=C/c1ccc([C@@H]2[C@@H](CNC(=O)C3CCC3)N(C(=O)NCCC)[C@H]2CO)cc1 | 103* | 1 | · | 71[16.7 µM] | · | ·
CO[C@H]1CN(C)C(=O)c2ccc(NC(=O)c3ccc(F)cc3)cc2OC[C@H](C)N(C(=O)c2ccc(F)cc2)C[C@@H]1C | 1 | -1 | 2 | -1[16.7 µM] | · | ·
CCCNC(=O)N1[C@@H](CO)[C@@H](c2ccc(-c3ccccc3)cc2)[C@@H]1CNC(C)=O | 88* | 4 | · | 7[16.7 µM] | · | ·
Cc1ccc(S(=O)(=O)Nc2ccc3c(c2)C(=O)N([C@@H](C)CO)C[C@@H](C)[C@H](CN(C)C(=O)c2ccncc2)OCCCC[C@@H](C)O3)cc1 | 4 | -3 | · | 0[16.7 µM] | · | ·
COc1ccc(OC)c(S(=O)(=O)NC2CCCCC2)c1 | 0 | -1 | -2 | 84 | -4 | 3
CC(O)CCC(=O)NNC(=S)Nc1ccccc1 (configuration not stated) | 1 | 3 | 4 | 0 | -4 | 1
COCCOC(=O)c1c(C)oc2ccc(NS(=O)(=O)c3ccccc3)cc12 | 0 | 1 | 2 | 3 | -9 | 0
COc1cc(O)c2c(=O)c(-c3ccc(O[C@@H]4O[C@H](CO)[C@@H](O)[C@H](O)[C@H]4O)cc3)coc2c1 | 5 | -6 | 2 | -4 | 11 | 0
COc1ccc(S(=O)(=O)Nc2ccc3c(c2)C(=O)N([C@@H](C)CO)C[C@H](C)[C@@H](CN(C)C)OCCCC[C@H](C)O3)cc1 | 91* | 1 | 2 | 3[16.7 µM] | · | ·
CNC(=O)C[C@H]1CC[C@@H]2[C@@H](COc3ccc(NC(=O)Nc4cccc(C)c4)cc3C(=O)N2C)O1 | -3 | 2 | -2 | 16[16.7 µM] | · | ·
